From ChEMBL document CHEMBL1649472, “Soft-tissue penetration of ceftobiprole in healthy volunteers determined by in vivo microdialysis” (Antimicrob Agents Chemother, 2009)
In brackets after ≈: the same amount, converted by molar mass. One block for each compound: values may come before it.

What was measured:
[1] = AUC in plasma of healthy human at 500 mg, po administered at tablet formulation with maximum release by microdialysis; type: ADME, organism-based
[2] = AUC in plasma of healthy human at 750 mg. po administered at tablet formulation with maximum release by microdialysis; type: ADME, organism-based
[3] = AUC in plasma of healthy human at 500 mg, po administered at tablet formulation with immediate release by microdialysis; type: ADME, organism-based
[4] = AUC in plasma of healthy human at 400 mg, po by microdialysis; type: ADME, organism-based
[5] = AUC (0 to infinity) in plasma of healthy human at […] up to 12 hrs; type: ADME; design: time infinity
Procedure, shortened: (§1)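 Twelve healthy volunteers received a single 500 mg dose as a 2-h i.v. infusion. K2EDTA blood was drawn from the opposite arm from predose to 24 h over 13 timepoints. Plasma was precipitated with acetonitrile/formic acid and perchloric acid. Protein binding was measured by ultrafiltration at 2 and 12 h, and free levels were derived per subject. Analysis was noncompartmental: linear-trapezoidal AUC, with λz from terminal-phase regression.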

[6] = Volume of distribution at steady state in plasma of healthy human at […] […]; type: ADME, organism-based; settings: read-out: Vdss; procedure, shortened: as §1
Staphylococcus aureus = assay: Antibacterial activity against methicillin-resistant Staphylococcus aureus; type: functional
Streptococcus pneumoniae = assay: Antibacterial activity against penicillin-resistant Streptococcus pneumoniae; type: functional
[7] = Cmax in adipose tissue of healthy human at 200 mg/l administered via microdialysis probe up to 12 hrs; type: ADME, organism-based
Procedure, shortened: (§2)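 Twelve healthy volunteers were given a single 500 mg dose as a 2-h i.v. infusion. Microdialysis probes in skeletal muscle and s.c. adipose tissue were perfused with lactated Ringer's at 1.5 μl/min. Each probe was calibrated by retrodialysis with drug at 200 mg/liter, followed by a 4-h washout. Dialysate was collected every 20 min to 12 h, then at 16 and 24 h, and assayed by HPLC-UV. Values were recovery-corrected and analysed noncompartmentally.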

[8] = Half life in adipose tissue of healthy human at 200 mg/l administered via microdialysis probe up to 12 hrs; type: ADME, tissue-based; procedure, shortened: as §2
[9] = AUClast in adipose tissue of healthy human at 200 mg/l administered via microdialysis probe up to 12 hrs; type: ADME; design: time < 12 hr; procedure, shortened: as §2
[10] = AUC (0 to infinity) in adipose tissue of healthy human at 200 mg/l administered via microdialysis probe up to 12 hrs; type: ADME; design: time infinity; procedure, shortened: as §2
[11] = Cmax in muscle of healthy human at 200 mg/l administered via microdialysis probe up to 12 hrs; type: ADME, organism-based, Muscle tissue; procedure, shortened: as §2
[12] = Half life in muscle of healthy human at 200 mg/l administered via microdialysis probe up to 12 hrs; type: ADME, tissue-based, Muscle tissue; procedure, shortened: as §2
[13] = AUClast in muscle of healthy human at 200 mg/l administered via microdialysis probe up to 12 hrs; type: ADME, tissue-based, Muscle tissue; design: time < 12 hr; procedure, shortened: as §2
[14] = AUC (0 to infinity) in muscle of healthy human at 200 mg/l administered via microdialysis probe up to 12 hrs; type: ADME, tissue-based, Muscle tissue; design: time infinity; procedure, shortened: as §2
[15] = Ratio of AUC in adipose tissue to fAUC in plasma of healthy human at 200 mg/l administered via microdialysis probe up to 12 hrs; type: ADME; settings: other
[16] = fT>MIC in adipose tissue of healthy human at 500 mg, iv by microdialysis
[17] = fT>MIC in skeletal muscle of healthy human at 500 mg, iv by microdialysis

- AUC [1]: 13700 ng·h/mL
- AUC [2]: 22100 ng·h/mL
- AUC [3]: 17600 ng·h/mL
Compound: N[C@@H](C(=O)N[C@@H]1C(=O)N2C(C(=O)O)=C(Cl)CS[C@H]12)c1ccccc1 [CEFACLOR ANHYDROUS]

- AUC [4]: 25600 ng·h/mL
Compound: C=CC1=C(C(=O)O)N2C(=O)[C@@H](NC(=O)/C(=N\OCC(=O)O)c3csc(N)n3)[C@H]2SC1 [CEFIXIME]

- AUC [4]: 22400 ng·h/mL
Compound: COCC1=C(C(=O)O)N2C(=O)[C@@H](NC(=O)/C(=N\OC)c3csc(N)n3)[C@H]2SC1 [CEFPODOXIME]

Compound: Nc1nc(/C(=N/O)C(=O)N[C@@H]2C(=O)N3C(C(=O)O)=C(/C=C4\CCN([C@@H]5CCNC5)C4=O)CS[C@H]23)ns1 [CEFTOBIPROLE]
- AUC(0-inf) [5]: 98000 ng·h/mL
- Vd [6]: 14.6 L
- MIC90 (Staphylococcus aureus): 2 µg/mL (≈ 3.74 µM)
- MIC90 (Streptococcus pneumoniae): 2 µg/mL (≈ 3.74 µM)
- Cmax [7]: 9610 ng/mL
- half-life [8]: 2.56 h
- AUC(0-t) at 12 h [9]: 34300 ng·h/mL
- AUC(0-inf) [10]: 36500 ng·h/mL
- Cmax [11]: 14000 ng/mL
- half-life [12]: 2.61 h
- AUC(0-t) at 12 h [13]: 50600 ng·h/mL
- AUC(0-inf) [14]: 53200 ng·h/mL
- Ratio AUC [15]: 0.49
- Efficacy [16]: 35.1%
- Efficacy [17]: 53.6%
